V-ATPase pH: alters yeast V-ATPase proton transport | S. cerevisiae, pHLuorin cytosolic pH fluorescence | response, % at 10 µM | actives 0.37% (n = 350,000) | AID 504577; in the data active = response mostly above about 7.3%, no sharp cut-off; inactive = mostly below about 5.4%; note: actives read high
MPTP block: permeability transition pore inhibition | isolated mouse mitochondria, Ca2+ swelling absorbance, 30 min | inhibition, % at 10 µM | actives 1.4% (n = 360,000) | AID 602449;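 active = inhibition of 50% or more, scaled per plate between neutral and stimulator controls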;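 note: 0% = DMSO wells given calcium and 100% = 1 mM EGTA wells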
rCAG RNA binder: r(CAG) repeat RNA binding; inhibition, % at 3 µM; TO-PRO-1 dye displacement fluorescence; actives 1.3% (n = 370,000);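 active = inhibition above the plate cutoff, the mean of all test compounds on that plate plus 3 SD, cut at about 35% in these data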;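 note: 0% = DMSO alone and 100% = 100 µM mitoxantrone as full dye displacement; higher means more dye released from RNA so lower well fluorescence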
Exocytosis inh: lytic granule exocytosis inhibition; TALL-104 LAMP-1 surface exposure, flow cytometry; cells stimulated with thapsigargin and PMA; actives 0.66% (n = 360,000); inhibition, % at 10 µM; AID 651702;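 active = inhibition above about 55%, limit read from the data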
T cell modulator: T cell immune modulation candidate; 2C CD8+ T cell-vesicle binding, flow cytometry; stronger effect = lower value; response (vesicle binding), % at 7 µM; actives 0.068% (n = 330,000);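 active = response, share of CD8 T cells binding vesicles, and their 90th percentile fluorescence all below set limits, cut at about 80% in these data, passing the limit was not always enough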;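 note: values below 100% mean blocked vesicle binding to the CD8+ T cells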
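Incubation: binding step 1.5 h, 37 °C, antibody labelling 20 min, ice; system: murine 2C transgenic CD8+ T lymphocytes; technique: cytometric PE anti-B7-1 and Alexa647 anti-CD8 signals after 1% paraformaldehyde fixation; also added: QL9-charged Drosophila Ld/ICAM-1/B7-1 vesicles; control set: naked versus QL9-loaded vesicles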
B2AR ag: agonists of human beta-2 adrenergic receptor inducing internalization. P07550. Am2.2-beta2AR cells, FAP receptor internalization, flow cytometry. response, % (no concentration beside the values). actives 0.43% (n = 340,000). AID 504454;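 active = response above a set limit, near 3 SD of response in nonfluorescent compounds, cut at about 42% in these data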
Target sequence (P07550 whole entry, looked up): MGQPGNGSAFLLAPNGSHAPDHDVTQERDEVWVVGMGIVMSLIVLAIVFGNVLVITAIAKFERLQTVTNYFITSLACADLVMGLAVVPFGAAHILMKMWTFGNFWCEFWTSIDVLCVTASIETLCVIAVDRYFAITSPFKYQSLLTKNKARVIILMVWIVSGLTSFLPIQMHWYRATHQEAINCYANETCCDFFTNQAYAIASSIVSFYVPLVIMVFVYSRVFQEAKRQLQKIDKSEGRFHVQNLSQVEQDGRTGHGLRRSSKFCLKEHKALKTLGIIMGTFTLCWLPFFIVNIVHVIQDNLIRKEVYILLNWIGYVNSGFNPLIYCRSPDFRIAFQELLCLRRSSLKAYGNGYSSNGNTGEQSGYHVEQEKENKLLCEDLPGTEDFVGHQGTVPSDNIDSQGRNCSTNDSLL
rCAG binder conf: r(CAG) RNA repeat binding, confirmation | TO-PRO-1 dye displacement fluorescence | inhibition, % at 3 µM | actives 70% (n = 4,300) | shares compounds with rCAG RNA binder | AID 652065;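 active = inhibition above a per-plate cutoff, the mean inhibition of sample wells plus 3 SD, cut at about 35% in these data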;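 note: loss of TO-PRO-1 fluorescence as compound displaces dye from 1x1 AA loop RNA; 0% = DMSO only wells and 100% = 100 µM mitoxantrone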
dCAG dye counter: disrupts DNA CAG TO-PRO-1 complex, flagging rCAG hits; actives 94% (n = 4,300); AID 652068; shares compounds with rCAG RNA binder; d(CAG) DNA oligo TO-PRO-1 dye displacement, fluorescence; inhibition, % at 3 µM;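 active = inhibition above its plate's cutoff, the mean test-well inhibition plus 3 SD, cut at about 4.8% in these data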;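 note: 0% = DNA dye mix with DMSO and 100% = 100 µM mitoxantrone; hits displace the dye from DNA and so lower well fluorescence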
DNA CAG DR: counter-screen for rCAG binders: inhibitors of DNA CAG TO-PRO-1 complex | shares compounds with rCAG RNA binder | DNA CAG/GTC duplex TO-PRO-1 dye displacement fluorescence | IC50, µM | actives 20% (n = 250) | AID 686960; in the data active = IC50 below about 10 µM
* marks the source's active call; other numbers are inactive results; i = inactive; · = no result shown. A selection: hits, their analogues and other compounds. The true share with any hit is near 3.8%.

SMILES	V-ATPase pH	MPTP block	rCAG RNA binder	Exocytosis inh	T cell modulator	B2AR ag	rCAG binder conf	dCAG dye counter	others
COc1cccc(C(=O)Nc2nnc(S(=O)(=O)Nc3cccc(C)c3)s2)c1	-1.1	-1.1	17.2	-3.0	i	-5.3	·	·
COc1ccc(-c2c(Cc3ccccc3)nc(NC(=O)c3ccccc3)n2C)cc1	·	·	6.5	·	·	·	·	·
Cc1ccccc1NC(=O)OC1CC2CC1[C@H]1CCCCN1[C@H]2Cc1ccccc1 (stereo partly drawn)	·	·	2.5	·	·	·	·	·
CCOc1ccc2nc(NC(=O)Nc3cccs3)sc2c1	1.5	-1.2	63.6*	-1.7	828.4	-4.8	28.6	28.2*
Cn1c(=O)c2c(-c3ccccc3)n(-c3cc(Cl)c([N+](=O)[O-])cc3O)cc2n(C)c1=O	·	2.6	42.9*	3.1	·	·	42.4*	10.7*
Cc1nc(S(=O)(=O)Cc2ccc(Cl)cc2)nc2c1CCC2	-1.3	-0.6	-4.5	-5.3	204.3	-1.0	·	·
CCC(Oc1ccccc1)C(=O)Nc1ccc(S(=O)(=O)Nc2cnc3ccccc3n2)cc1 (stereo not drawn)	-0.3	-21.1	58.3*	1.0	323.1	-12.6	45.9*	13.2*
O=C(O)c1ccccc1Nc1cccc(OCc2ccc3ccccc3n2)c1	2.2	3.1	70.3*	-2.0	558.4	-4.3	70.7*	30.9*	DNA CAG DR=i
COc1ccccc1/C=C1\SC(=S)N(C(C(=O)O)c2ccccc2)C1=O (stereo not drawn)	-2.0	2.9	67.4*	2.4	256.8	4.6	67.2*	27.4*
CC1(C(=O)NS(=O)(=O)c2ccc(Cl)cc2)CCN1C(=O)Cc1cccc2ccccc12 (stereo not drawn)	·	-0.1	45.7*	2.3	·	·	31.4	7.6*
COc1cc(NC(=O)CNC(=O)Cn2c(C)cc3ccccc3c2=O)cc(OC)c1OC	4.0	-1.6	-1.3	-4.2	205.5	-0.5	·	·
Cc1ccc(-c2cc(-c3nnc(SCC(=O)N4c5ccccc5Sc5ccccc54)n3N)[nH]n2)cc1	·	·	11.4	·	·	·	·	·
N#CC(=C(O)CN1CCN(c2ccccc2F)CC1)c1nc(-c2ccc(Cl)cc2)cs1	-0.9	34.2	51.5*	-2.2	·	3.5	62.9*	23.8*
Cc1oc2c(cc(NS(=O)(=O)c3ccc4c5c(cccc35)C(=O)N4)c3ccccc32)c1C(=O)OC(C)C	0.9	6.1	36.6*	-1.3	966.8	-1.2	38.1*	17.4*
CC1=CC(C)(C)NC(=S)N1c1cccc2cc(S(=O)(=O)O)ccc12	-1.7	0.4	43.4*	7.8	132.5	-8.9	87.1*	57.6*
O=C(CN1C(=O)S/C(=C\c2ccc(O)c([N+](=O)[O-])c2)C1=O)Nc1ccc(N2CCOCC2)cc1	-1.1	0.3	-0.7	9.1	381.0	5.5	·	·
COc1ccc(/C=N/NC(=S)Nc2ccccc2[N+](=O)[O-])cc1O	1.1	0.1	38.5*	-0.8	530.2	-8.8	23.8	11.3*
COC(=O)[C@]12C[C@H](CC(=O)NCC3CCCCC3)C(=O)N(CCc3ccc(OC)c(OC)c3)C1=C[C@H](C(C)C)O[C@@H]2C1CC1	·	·	2.2	·	·	·	·	·
O=[N+]([O-])c1cc2c(ccc3occc32)o1	·	·	8.8	·	·	·	·	·
CCOC(=O)C1Nc2ccc(OC(F)(F)F)cc2C2C=CCC12 (stereo not drawn)	-0.8	3.3	40.1*	-1.7	180.4	11.1	17.4	6.1*
CCCN1CCS(=O)(=O)N(Cc2cn(Cc3ccc(F)cc3)nn2)C(C(=O)OC)C1 (stereo not drawn)	·	·	-0.9	·	·	·	·	·
CCCOc1ccc(/C=N/Nc2ccccc2[N+](=O)[O-])c(O)c1	-2.7	12.9	4.7	4.3	162.7	-0.8	·	·
O=C(OC12CCCN(C1)/C(=C/c1cccc(Cl)c1)C2)c1ccno1 (stereo not drawn)	·	·	3.3	·	·	·	·	·
O=C(O)c1ccc(Cl)cc1NC(=O)C1CCN(S(=O)(=O)c2cccs2)CC1	4.1	0.3	38.9*	-0.6	·	·	41.0*	10.1*
Cc1cc(NS(=O)(=O)c2ccc(NC(=O)CSc3nnc(-c4ccc(Cl)cc4)n3Cc3ccco3)cc2)nc(C)n1	·	·	38.5*	·	·	·	41.0*	14.1*
SMILES	V-ATPase pH	MPTP block	rCAG RNA binder	Exocytosis inh	T cell modulator	B2AR ag	rCAG binder conf	dCAG dye counter	others
O=C(O)c1ccccc1NC(c1ccccc1)c1ccc(Cl)cc1 (stereo not drawn)	-1.9	1.4	58.2*	-4.5	278.1	3.9	54.4*	11.5*	DNA CAG DR=>29.9
CCOC(CN=c1nc(N(C)C)ss1)OCC	-0.6	-0.7	-0.8	12.1	·	-6.8	·	·
CNc1ccc(Br)cc(C(=O)/C=C/c2cccc(OC)c2OC)c1=O	-2.9	3.8	35.1*	-0.4	510.7	14.4	27.8	11.0*
CC(C)(C)OC(=O)NCc1cc2c(cc1/C=C/S(=O)(=O)NC1CCCC1)OCO2	·	·	-0.3	·	·	·	·	·
CCOc1ccc2nc(NC(=O)Cc3cccs3)sc2c1	-6.6	0.5	·	2.6	464.1	-10.8	·	·
O=C(O)c1cccc(N/N=C/c2ccc(F)c(F)c2)c1	-0.9	-1.6	6.8	6.3	288.6	1.6	·	·
Cc1nc(NC(=O)C2CC2)sc1C(=O)Nc1ccccc1	-1.5	1.5	4.5	-2.1	248.4	-7.6	·	·
CCc1cc(C(=O)N=Nc2c(O)[nH]c3ccc([N+](=O)[O-])cc23)c2ccccc2n1	-2.7	12.7	41.6*	-6.5	460.0	14.9	35.2*	22.3*
Oc1ccccc1-c1cc(-c2ccccc2Cl)[nH]n1	-2.6	7.2	9.8	3.1	228.3	-10.1	·	·
O=C(N[C@H]1C[C@@H]2O[C@H](CO)CC[C@@H]2O[C@@H]1CCc1ccc(-c2cccnc2)cc1)c1cccc(F)c1	·	·	4.1	·	·	·	·	·
Cc1c(CC(=O)O)c(=O)oc2cc(OCc3ccc(Br)cc3)ccc12	1.9	0.7	40.2*	-2.9	262.7	3.0	46.9*	9.7*	DNA CAG DR=>29.9
Cc1ccc(OCc2nnc(SCC(=O)Nc3ccc(S(=O)(=O)Nc4cc(C)nc(C)n4)cc3)n2Cc2ccco2)cc1	·	·	37.8*	·	·	·	46.8*	13.1*
Cc1cccc(-c2cccc3c4c([nH]c23)[C@@H]2C[C@H](N(C)C(=O)C3CCCCC3)[C@H]([C@H](C)O)CN2CC4)c1	·	·	2.7	·	·	·	·	·
CCOC(=O)CC(=O)CSc1nc2c(sc(=S)n2-c2ccccc2)c(=O)[nH]1	5.6	-0.2	41.4*	0.8	368.4	13.6	21.4	5.8*

Screening data as filed in PubChem BioAssay.
